High-throughput results (PubChem)
PERK inhibitor: block of dimerizer-induced PERK translation repression, primary screen, PERK inhibitor project, CHO PERK-DD cells, SEAP luminescence, HTS; 220,000 compounds, 0.17% hits; Eukaryotic translation initiation factor 2-alpha kinase 3 (Homo sapiens), Q9NZJ5; AID 1416, 2008; CHO PERK-DD fusion, SEAP luminescence translation reporter; inhibition, % at 5.6 µM;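 active = inhibition above the mean inhibition of all tested compounds plus 3 SD, set separately per screening campaign, cut at about 2.9% in these data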;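 note: PERK kinase domain activated by AP20187 dimerizer at 100 nM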
RanGTP-Impb inh: inhibitors of RanGTP-importin-beta interaction, primary screen, biochemical, FRET, CFP-Ran, YFP-importin-beta, homogeneous; inhibition, % (no concentration beside the values); cell-free CFP-Ran/YFP-importin-beta FRET ratio; Ran GTPase (GTP-bound) - importin-beta complex; 300,000 compounds, 1.1% hits;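 active = more than half of the replicate wells show a fall in the fluorescence ratio signal beyond about 16%, limit read from the data, passing the limit was not always enough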
Hck Nef HTS: inhibitors of Nef-activated human Hck kinase, primary screen, biochemical, Z-Lyte FRET, 384-well, Hck-YEEI | Recombinant Hck-YEEI plus Nef, Z-Lyte FRET kinase assay | inhibition, % at 20 µM | 220,000 compounds, 0.68% hits | AID 463187, 2010;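 active = Hck-Nef kinase inhibition above about 50%, limit read from the data; inactive = inhibition below that limit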
eIF4E-4G inh: eIF4E–eIF4G protein interaction inhibitors, primary screen, biochemical, uHTS, TR-FRET, eIF4GI fragment | Eukaryotic translation initiation factor 4E (Mus musculus) + Eukaryotic translation … | TR-FRET eIF4E-eIF4GI(517-606) binding, 2 h | inhibition, % at 21.7 µM | 220,000 compounds, 0.37% hits;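 active = inhibition above about 30%, limit read from the data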
Runt-SMMHC FRET: inhibitors of RUNX1 Runt–CBFb-SMMHC binding, primary screen, biochemical, FRET, Cerulean-Runt, Venus-CBFb-SMMHC, uHTS. inhibition, % at 20 µM. Runt-related transcription factor 1 (Homo sapiens) + Core-binding factor subunit beta …. 220,000 compounds, 0.74% hits. Cerulean-Runt/Venus-CBFb-SMMHC FRET ratio 530/480, 1 h;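 active = mean inhibition across duplicate retests at 20 µM reaching about 50%, limit read from the data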;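 note: inhibitors lower the FRET ratio by blocking Runt binding to CBFb-SMMHC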
Runt-CBFb FRET: inhibitors of RUNX1 Runt–CBFb binding, primary screen, biochemical, FRET, Cerulean-Runt, Venus-CBFb, uHTS. Runt-related transcription factor 1 (Homo sapiens) + Core-binding factor subunit beta …. Cerulean-Runt/Venus-CBFb FRET ratio 530/480, 1 h. inhibition, % at 20 µM. 220,000 compounds, 0.46% hits. AID 1496, 2009;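 active = inhibition over about 50% at 20 µM in the single-dose screen, limit read from the data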
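Doses: 20 µM compound in 1% DMSO | Material: Cerulean-labeled Runt domain protein | Amount: Each fluorescent fusion protein 100 nM | Schedule: Two 1 h room-temperature incubations shielded from light | Measured by: FRET fluorescence | Evaluation: Loss of energy transfer signal | Controls: Unlabeled CBFb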
YIC counter: YIC intramolecular FRET probe signal interference, dose response, counter-screen for RanGTP-importin-beta inhibitor project, biochemical, fluorescence FRET | shares compounds with RanGTP-Impb inh | IC50, µM | 1,000 compounds, 40% hits | Purified YIC probe, intramolecular FRET ratio YFP/CFP;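 active = fitted half-maximal inhibitory concentration no more than tenfold above the top dose tested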
Numbers stand for hits; 0 = inactive; ? = inconclusive; - = no result shown. In the library only some 2.2% were active in any assay of this set; here they are far more common.

SMILES	PERK inhibitor	RanGTP-Impb inh	Hck Nef HTS	eIF4E-4G inh	Runt-SMMHC FRET	Runt-CBFb FRET	YIC counter
CC1CN(CCC(=O)Nc2ccc3c(c2)OCO3)CC(C)O1 (stereo not drawn)	0	0	0	0	0	0	-
COCCN(CCOC)C(=O)CN1C(=O)NC2(CCCc3sccc32)C1=O (stereo not drawn)	-	0	-	-	-	-	-
Cc1cc(C)c[n+](-c2nc3ccccc3nc2[N-]S(=O)(=O)c2ccc(Br)s2)c1	0	30	0	0	78	0	7.9
Cc1nc2cc(N3CCN(C)CC3)c(NC(=O)Cc3ccccc3)cc2c(=O)n1Cc1ccccc1	0	0	0	0	0	0	-
Cc1c(CC(=O)O)c(=O)oc2c(C)c3occ(-c4ccc(Br)cc4)c3cc12	-	28.4	-	-	-	-	0
CC(C)CCNC(=O)C(c1ccco1)N(Cc1ccccc1)C(=O)c1snc(C(N)=O)c1N (stereo not drawn)	0	30	0	0	0	0	0
Cc1cc(Br)ccc1NC(=O)c1ccc(-n2cncn2)c([N+](=O)[O-])c1	-	0	-	-	-	-	-
C[C@H](CO)N1C[C@H](C)[C@@H](CN(C)S(=O)(=O)c2cccs2)Oc2ccc(NC(=O)Cc3ccccc3)cc2CC1=O	-	-	-	-	-	-	0
O=C(Nc1nonc1NC(=O)c1cccs1)c1cccs1	0	21	0	0	0	0	0
O=[N+]([O-])c1cccc(C(=S)N2CCCC2)c1	0	0	0	0	0	0	-
Cc1cc(C)c2cc(CN(CCO)Cc3nnnn3Cc3ccc(F)cc3)c(=O)[nH]c2c1	0	0	0	0	0	0	-
CCOc1ccc(C(=O)c2cc3ccc(O)cc3oc2=O)cc1	0	53	0	0	90	86	8
COC(=O)c1ccc(NC(=O)C(=O)N2CCN(C(=S)Nc3ccccc3OC)CC2)cc1	0	19.5	0	0	0	0	0
CCC(C)CNC(=O)c1cccc(OC2CCN(CC(C)(C)C)CC2)c1 (stereo not drawn)	-	0	-	-	-	-	-
CC(C)(C)c1ccc(C(=O)Nc2ccc(O)c3c(=O)cc(-c4cccc(Cl)c4)oc23)cc1	-	0	0	0	0	0	-
COc1cccc(C2=NOC(C(=O)Nc3cc(C)on3)C2)c1 (stereo not drawn)	0	19	0	0	0	0	0
Cc1ccc(C(=O)Nc2ncc(Cc3ccc(F)cc3)s2)o1	0	27.7	0	0	0	0	0
COc1ccc(-c2c(C(F)(F)F)nn(C)c2NC(=O)c2ccco2)cc1	0	0	0	0	0	0	-
COc1ccc(C(=O)N/N=C/c2c(C)[nH]c(=O)[nH]c2=O)cc1	0	0	0	0	0	0	-
CCOCCCNc1c2c(nc3cc(-c4ccc(F)cc4)nn13)CCC2	0	0	0	0	0	0	-
O=C(Nc1ccnc(-c2ccncc2)n1)c1ccc(Cl)cc1	0	23	0	0	0	0	0
CCCC(=O)N/N=C1\CS(=O)(=O)N(C)c2ccsc21	0	0	0	0	0	0	-
Cc1ccc(Cn2c(=N)c(S(=O)(=O)c3ccc(Br)cc3)cc3c(=O)n4ccccc4nc32)cc1	-	0	-	-	-	-	-
CCn1nnc2sc3c(c2c1=O)CCC(C)C3 (stereo not drawn)	0	0	0	0	0	-	-
O=C(COc1c(F)c(F)cc(F)c1F)NC(=O)NC1CCCC1	0	0	0	0	0	0	-
SMILES	PERK inhibitor	RanGTP-Impb inh	Hck Nef HTS	eIF4E-4G inh	Runt-SMMHC FRET	Runt-CBFb FRET	YIC counter
CCOC(=O)c1cc(-c2ccccc2)nn1CC1CC(c2cccnc2)=NO1 (stereo not drawn)	-	0	-	-	-	-	-
CCN(CC)S(=O)(=O)c1cc(C(=O)Nc2ccccc2[N+](=O)[O-])ccc1Cl	0	25	0	0	0	0	0
CCN1CCN(c2nc3c(C)cccn3c(=O)c2/C=C(\C#N)C(=O)NCCCOC)CC1	-	0	-	-	-	-	-
COc1ccc(OC)c(C2Nc3c(Cl)ccc(C(=O)O)c3C3C=CCC32)c1 (stereo not drawn)	0	0	0	0	0	0	-
CN(C)/C=N/c1nc2nccc(-c3cccs3)n2n1	0	17	0	0	0	0	14
COC(=O)Cc1c(C)c2cc(Cl)c(OC(=O)c3ccco3)cc2oc1=O	0	47	102	0	141	98	21
Cn1c(SCc2ccccc2F)nnc1-c1ccccn1	0	20	0	0	0	0	0
O=S(=O)(c1ccccc1)N(CC(O)CN1CCOCC1)c1ccccc1 (stereo not drawn)	-	0	-	-	-	-	-
CON(C)c1nc(NCC(C)C)nc(OCC#N)n1	0	0	0	0	0	0	-
CCOC(=O)CSc1nnc(CSc2nc3sc4c(c3c(=O)[nH]2)CCCC4)n1-c1ccccc1	0	31.6	0	0	0	0	0
c1ccc2sc(NC3=NCN(CCN4CCOCC4)CN3)nc2c1	0	28	0	0	0	0	0
NC(=O)c1ccc(F)cc1	0	17.1	0	0	-	-	0
CCOC(=O)c1[nH]c(C)c(C(=O)N(C)Cc2ccccc2)c1C	0	25.5	0	0	0	0	0
COc1ccc(C(=O)Oc2c(CN3CCOCC3)cc(Cl)c3cccnc23)cc1	0	25.2	0	0	0	0	0
CSc1nsc(/C=C/Nc2ccc(C)cc2)c1C#N	0	23.8	0	0	0	0	0
COc1ccc(CNCc2c(O)c(Cl)cc3c(C)c(C)c(=O)oc23)c(OC)c1	-	18.2	-	-	-	-	6.97
O=C(Nc1ccc(N2CCOCC2)cc1)Nc1ccc2nsnc2c1	0	0	0	0	-	-	-
Cc1cccc(NC(=O)CN2C(=O)S/C(=C\c3ccccn3)C2=O)c1	0	?	0	0	0	0	-
Cc1ccc(S(=O)(=O)NC(C(=O)Oc2ccc3ccc(=O)oc3c2)c2ccccc2)cc1 (stereo not drawn)	0	20.4	57.8	0	160.0	84.7	28.1
Nc1c(C(=O)NC2CCCC2)c2nc3ccccc3nc2n1/N=C/c1ccco1	0	26.4	0	0	0	0	9.48
Nc1nc2nc(-c3ccc(OCc4ccccc4)cc3)cc(C(F)(F)F)n2n1	0	34	0	0	92	80	5
